# Measured values from ChEMBL document CHEMBL5620388, “Quinolone analogues of benzothiazinone: Synthesis, antitubercular structure-activity relationship and ADME profiling” (Eur J Med Chem, 2023).
# What was measured:
# [1] = tested on: Mycobacterium tuberculosis; test: Antitubercular activity against Mycobacterium tuberculosis H37Rv assessed as reduction in microbial growth measured for 14 days; type: functional; conditions: 336 h, time 14 day
# In short: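 Strains were H37Rv, the fluoroquinolone-resistant GyrA G88C mutant, and the dprE1 P116S and C387S mutants. All were cultured in standard Middlebrook 7H9 with ADC supplement.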
# [2] = tested on: Mycobacterium tuberculosis; test: Antimicrobial activity against Mycobacterium tuberculosis H37Rv expressing GFP supplemented with casitone/glucose/tyloxapol assessed as reduction in bacterial growth measured on day 14; type: functional; conditions: 336 h, time 14 day
# In short: (§1)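 Line 1 medium is 7H9 with ADC and 0.05% Tween80. Line 2 medium is 7H9 with 0.03% casitone, 0.4% glucose and 0.05% tyloxapol. Incubated at 37 °C, 5% CO2, humidified. Fluorescence (ex 485/em 520) read at day 14 and normalised to rifampicin (2× MIC) and 5% DMSO controls. MIC90 is the lowest concentration giving >90% inhibition.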
# [3] = tested on: Mycobacterium tuberculosis; test: Antimicrobial activity against Mycobacterium tuberculosis H37Rv expressing GFP supplemented with albumin/dextrose/catalase/glucose/tween80 assessed as reduction in bacterial growth measured on day 14; type: functional; conditions: 336 h, time 14 day; in short: as §1
# [4] = Cytotoxicity against HEK293 cells assessed as reduction in cell viability incubated for 20 hrs by resazurin staining based assay; type: toxicity; conditions: human
# In short: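 HEK-293 cells grown in DMEM with 10% FBS, seeded at 5×10^3 cells/well into compound-containing plates, 20 h at 37 °C, 5% CO₂. Resazurin added for a further 3 h, fluorescence read at ex 560/em 590 nm. CC₅₀ from sigmoidal dose-response fit (variable top, bottom, slope) of inhibition vs log concentration. Highest concentration tested 32 µg/mL.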
# [5] = Aqueous solubility of compound in PBS at pH6.5 incubated for 24 hrs by shake-flask method; type: physicochemical; conditions: pH 6.5
# In short: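 Miniaturised shake-flask, 96-well: 4 µL of 10 mM DMSO stock dried down, then phosphate-buffered saline pH 6.5 added; shaken 24 h at 25 °C, centrifuged 3500 g for 15 min. Supernatant quantified by HPLC-DAD against a 10–220 µM calibration curve prepared in DMSO.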
# [6] = Lipophilicity, log P of the compound in octanol/buffer incubated for 2 hrs under shaking condition by shake flask based HPLC-UV method; type: physicochemical
# In short: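 LogD at pH 7.4 by miniaturised shake-flask in deep-well plates. Compound partitioned between equal volumes of 1-octanol and PBS pH 7.4, shaken vigorously 2 h at 25 °C. Phases separated, each analysed by HPLC-UV with diode array detection. LogD calculated from peak areas in octanol and buffer.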
# [7] = Metabolic stability in human liver microsome assessed as parent compound remaining after 30 mins by LC-MS/MS analysis; type: ADME; conditions: liver microsomes, read-out: Stability
# In short: (§2)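 Compound at 1 µM incubated with liver microsomes at 0.4 mg/mL, 37 °C for 30 min. Human microsomes were mixed gender, rat were male IGS, mouse were male CD1. Quenched with ice-cold acetonitrile containing internal standard and centrifuged. Parent disappearance measured by LC-MS/MS, with half-life and clearance from standard equations.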
# [8] = Metabolic stability in rat liver microsome assessed as parent compound remaining after 30 mins by LC-MS/MS analysis; type: ADME; conditions: liver microsomes, read-out: Stability; in short: as §2
# [9] = Metabolic stability in CD-1 mouse liver microsome assessed as parent compound remaining after 30 mins by LC-MS/MS analysis; type: ADME; conditions: liver microsomes, read-out: Stability; in short: as §2
# [10] = Metabolic stability in human liver microsome assessed as intrinsic clearance measured for 30 mins by LC-MS/MS analysis; type: ADME; conditions: liver microsomes, read-out: CLH; in short: as §2
# [11] = Metabolic stability in rat liver microsome assessed as intrinsic clearance measured for 30 mins by LC-MS/MS analysis; type: ADME; conditions: liver microsomes, read-out: CLH; in short: as §2
# [12] = Metabolic stability in CD-1 mouse liver microsome assessed as intrinsic clearance measured for 30 mins by LC-MS/MS analysis; type: ADME; conditions: liver microsomes, read-out: CLH; in short: as §2
SMILES,MIC90 [2] [µM],MIC90 [3] [µM],further results
COc1c(N2C[C@@H]3CCCN[C@@H]3C2)c(F)cc2c(=O)c(C(=O)O)cn(C3CC3)c12 [MOXIFLOXACIN],–,–,MIC90 [1]: 0.1 µM
O=C(NCc1cccc(Cl)c1)c1c[nH]c2c([N+](=O)[O-])cc(C(F)(F)F)cc2c1=O,> 125,2.99,–
Cc1ccc(CCNC(=O)c2c[nH]c3c([N+](=O)[O-])cc(C(F)(F)F)cc3c2=O)cc1,> 125,0.244,–
NNC(=O)c1c[nH]c2c([N+](=O)[O-])cc(C(F)(F)F)cc2c1=O,> 125,> 125,–
CO[C@H]1/C=C/O[C@@]2(C)Oc3c(C)c(O)c4c(O)c(c(/C=N/N5CCN(C)CC5)c(O)c4c3C2=O)NC(=O)/C(C)=C\C=C\[C@H](C)[C@H](O)[C@@H](C)[C@@H](O)[C@@H](C)[C@H](OC(C)=O)[C@@H]1C [RIFAMPIN],0.01,0.01,–
CCOC(=O)c1c[nH]c2c([N+](=O)[O-])cc(C(F)(F)F)cc2c1=O,< 0.244,< 0.244,–
O=C(NCc1ccc(F)cc1)c1c[nH]c2c([N+](=O)[O-])cc(C(F)(F)F)cc2c1=O,> 125,8.1,–
NNC(=O)c1ccncc1 [ISONIAZID],–,–,MIC90 [1]: 3.5 µM
Cc1cccc(CNC(=O)c2c[nH]c3c([N+](=O)[O-])cc(C(F)(F)F)cc3c2=O)c1,< 0.244,2.9,–
O=C(O)c1c[nH]c2c([N+](=O)[O-])cc(C(F)(F)F)cc2c1=O,62.5,> 125,–
O=C(NCCc1ccc(C(F)(F)F)cc1)c1c[nH]c2c([N+](=O)[O-])cc(C(F)(F)F)cc2c1=O,< 0.244,< 0.244,MIC90 [1]: 0.9 µM; CC50 at 20 h [4]: > 20 µM; solubility thermodynamic at 24 h [5]: < 5 µM; logD at 2 h [6]: 4.4; remaining at 0.5 h [7]: 68%; remaining at 0.5 h [8]: 68%; remaining at 0.5 h [9]: 67%; microsomal CLint [10]: 31.7 µL/min/mg; microsomal CLint [11]: 33.2 µL/min/mg; microsomal CLint [12]: 33.3 µL/min/mg
O=C(NCCc1ccc(F)cc1)c1c[nH]c2c([N+](=O)[O-])cc(C(F)(F)F)cc2c1=O,< 0.244,0.9,MIC90 [1]: 2 µM; CC50 at 20 h [4]: > 20 µM; solubility thermodynamic at 24 h [5]: < 5 µM; logP at 2 h [6]: 4; remaining at 0.5 h [7]: 73%; remaining at 0.5 h [8]: 75%; remaining at 0.5 h [9]: 56%; microsomal CLint [10]: 25.9 µL/min/mg; microsomal CLint [11]: 23.4 µL/min/mg; microsomal CLint [12]: 48.8 µL/min/mg
O=C(NCc1ccc(F)c(F)c1)c1c[nH]c2c([N+](=O)[O-])cc(C(F)(F)F)cc2c1=O,7,31.3,–
O=c1c(Br)c[nH]c2c([N+](=O)[O-])cc(C(F)(F)F)cc12,1.6,16,–
O=C(NCCc1ccc(Cl)cc1)c1c[nH]c2c([N+](=O)[O-])cc(C(F)(F)F)cc2c1=O,< 0.244,< 0.244,MIC90 [1]: 1.9 µM; CC50 at 20 h [4]: > 20 µM; solubility thermodynamic at 24 h [5]: < 5 µM; logD at 2 h [6]: 4.3; remaining at 0.5 h [7]: 75%; remaining at 0.5 h [8]: 80%; remaining at 0.5 h [9]: 76%; microsomal CLint [10]: 24.3 µL/min/mg; microsomal CLint [11]: 18.4 µL/min/mg; microsomal CLint [12]: 23 µL/min/mg
O=C(Nc1cccc(C(F)(F)F)c1)c1cnc2c([N+](=O)[O-])cc(C(F)(F)F)cc2c1Cl,0.7,31.2,–
O=C(NCc1ccc(Cl)cc1)c1c[nH]c2c([N+](=O)[O-])cc(C(F)(F)F)cc2c1=O,> 125,7.4,–
O=C(NCc1cccc(F)c1)c1c[nH]c2c([N+](=O)[O-])cc(C(F)(F)F)cc2c1=O,0.5,3,–
O=c1cc[nH]c2c([N+](=O)[O-])cc(C(F)(F)F)cc12,62.5,16,–
O=C(NCc1ccccc1Cl)c1c[nH]c2c([N+](=O)[O-])cc(C(F)(F)F)cc2c1=O,0.5,0.8,–
